In PMC5814953 (Nucleic Acids Research, 2017):
Ends that are not written are not given here. Peptide text beside a SMILES is read from it. * marks the point of attachment. Biotin = O=C1N[C@H]2[C@H](CS[C@H]2CCCCC(=O)*)N1

Legend:
[1] = tested on: Ani2; experiment: 2D 1H ROESY NMR, cis-trans isomerization of NTD peptide by Ani2; format: biochemical, Schizosaccharomyces pombe
[2] = 2D 1H ROESY NMR of NTD peptide in the absence of isomerase; format: physicochemical; settings: pH 6.5, 25°C
Summary of the method: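 Synthetic NTD peptide at 2 mM in 20 mM phosphate buffer (90% H2O/10% D2O), pH 6.5, run at 25°C. No isomerase was added; the paired runs contained 0.03 mM bacterially produced Ani1 or Ani2.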

[3] = tested on: Ani1; experiment: 2D 1H ROESY NMR, cis-trans isomerization of NTD peptide by Ani1; format: biochemical, Schizosaccharomyces pombe
[4] = tested on: Sim3-FLAG; experiment: Biotinylated peptide pull-down of Sim3-FLAG from yeast cell extract, immunoblot; format: binding, Schizosaccharomyces pombe
[5] = target: T1, Sim3-His, bacterially purified recombinant Sim3 protein (S. pombe, UniProt Q9USQ4 1-396); experiment: ITC
T1 sequence (looked up): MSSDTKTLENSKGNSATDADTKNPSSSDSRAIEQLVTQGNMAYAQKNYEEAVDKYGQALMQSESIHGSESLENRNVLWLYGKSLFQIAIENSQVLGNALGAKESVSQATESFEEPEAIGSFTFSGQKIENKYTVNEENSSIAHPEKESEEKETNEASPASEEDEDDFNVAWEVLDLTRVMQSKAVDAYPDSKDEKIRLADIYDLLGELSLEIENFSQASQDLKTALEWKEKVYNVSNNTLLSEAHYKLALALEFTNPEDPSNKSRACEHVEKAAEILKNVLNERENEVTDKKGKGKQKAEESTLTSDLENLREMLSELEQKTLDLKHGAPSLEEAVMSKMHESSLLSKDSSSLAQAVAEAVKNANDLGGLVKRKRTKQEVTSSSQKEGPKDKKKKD

SLMAEPGDPIPRPR
cis-trans exchange cross-peaks ([1]; presence of 0.03 mM Ani2, 2 mM peptide, 20 mM phosphate (90% H2O + 10% D2O, pH 6.5), 25°C): two prominent and reproducible exchange cross-peaks corresponding to Ile14 and Arg16 | cross peaks corresponding to P10 or P13 ([1]; presence of Ani2, 2 mM peptide, pH 6.5, 25°C): No cross peaks were found corresponding to P10 or P13 | cis-trans exchange cross-peaks ([2]; absence of Ani1 or Ani2, 2 mM peptide, 20 mM phosphate): no cross-peaks were observed | speed of the cis- and trans-conformational switch ([2]; absence of Ani1 or Ani2, too slow to be detected under the NMR time scale, 2 mM peptide): < 0.1 s⁻¹ | cis-trans exchange cross-peaks ([3]; presence of 0.03 mM Ani1, 2 mM peptide, 20 mM phosphate (90% H2O + 10% D2O, pH 6.5), 25°C): two prominent and reproducible exchange cross-peaks corresponding to Ile14 and Arg16 | cross peaks corresponding to P10 or P13 ([3]; presence of Ani1, 2 mM peptide, pH 6.5, 25°C): No cross peaks were found corresponding to P10 or P13

CC[C@H](C)[C@H](NC(=O)[C@@H]1CCCN1C(=O)[C@H](CC(=O)O)NC(=O)CNC(=O)[C@@H]1CCCN1C(=O)[C@H](CCC(=O)O)NC(=O)[C@H](C)NC(=O)[C@H](CCSC)NC(=O)[C@H](CC(C)C)NC(=O)[C@H](CO)NC(=O)[C@H](CCCCN)NC(=O)[C@H](CCCCN)NC(=O)[C@H](C)NC(=O)[C@@H](N)CCSC)C(=O)N1CCC[C@H]1C(=O)N[C@@H](CCCNC(=N)N)C(=O)N1CCC[C@H]1C(=O)N[C@@H](CCCNC(=N)N)C(=O)N[C@@H](CCCCN)C(=O)N[C@@H](CCCCN)C(=O)N[C@@H](CCCNC(=N)N)C(=O)N[C@@H](Cc1ccc(O)cc1)C(=O)N[C@@H](CCCNC(=N)N)C(=O)N1CCC[C@H]1C(=O)NCC(=O)N[C@H](C(=O)N[C@H](C(=O)N[C@@H](C)C(=O)N[C@@H](CC(C)C)C(=O)N[C@@H](CCCNC(=N)N)C(=O)N[C@@H](CCCCNC(=O)CCCC[C@@H]1SC[C@@H]2NC(=O)N[C@@H]21)C(=O)O)[C@@H](C)O)[C@@H](C)O [WT SpCENP-A NTD] (H-MAKKSLMAEPGDPIPRPRKKRYRPGTTALRK(Biotin)-OH; N-terminus and C-terminus assumed)
reduction of Sim3-FLAG interaction ([4]; WT peptide, absence of both ani1 and ani2, vs WT cells (1–0.57)): ~43% | effect of single null mutation of ani1 or ani2 on Sim3-FLAG binding (in words) ([4]; Δani1 or Δani2 single mutant cell extract, Figure 6B bottom gel): did not grossly affect the binding

MAKKSLMAEAGDAIARARKK (peptide, UniProt Q9Y812 1-20, looked up, also: biotinylated, position not given here) [SpCENP-A NTD 4PA peptide (quadruple P-to-A mutations of the GRANT prolines), biotinylated]
Kd [5]: 4.5 µM
